# Results reported in ChEMBL document CHEMBL1127497, “Studies on antiulcer drugs. 7. 2-Guanidino-4-pyridylthiazoles as histamine H2-receptor antagonists with potent gastroprotective effects against nonsteroidal antiinflammatory drug-induced injury” (J Med Chem, 1994).
# What was measured:
# [1] = system: Rattus norvegicus; experiment: Inhibition of aspirin induced gastric lesions in rats after peroral dose of 32 mg/kg; type: functional; conditions: Stomach, route oral
# In short: (§1)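 Male SD rats (~200 g), fasted 24 h. Test compound given orally in 0.1% MC, then aspirin 200 mg/kg in 0.2 N HCl/0.1% MC (10 mL/kg) orally 30 min later. Rats killed 1 h after aspirin. Ulcer index is the summed lesion length (mm); % inhibition is relative to controls. Seven rats per group for screening; ED50 by probit from three doses, ten rats per dose.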
# [2] = molecular target: Histamine H2 receptor (Cavia porcellus) (UniProt P47747); experiment: H2 receptor antagonistic activity against histamine stimulated chronotropic response in isolated guinea pig right atrium at 1x10E-6 g/mL.; type: functional, tissue-based; conditions: Cardiac atrium
# In short: (§2)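 Guinea pig atrial strip under 0.3–0.6 g tension in Tyrode solution, 30 °C, gassed with 95% O2-5% CO2. Beating rate recorded. Histamine HCl 1 × 10-6 g/mL given; after washout, test compound added (single-concentration screen 1 × 10-6 g/mL) and histamine response compared before and 30 min after dosing. IC50 from three doses by probit analysis, three atria per dose.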
# [3] = system: Rattus norvegicus; experiment: Inhibition of histamine stimulated gastric acid secretion in lumen perfused anaesthetized rats after 1 mg/kg intravenous dose; type: functional; conditions: Stomach
# In short: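 Male SD rats (~250 g), fasted 24 h, urethane 1.25 g/kg ip. Stomach lumen perfused with saline; perfusate titrated with 25 mM NaOH. Histamine infused iv at 3 mg/kg/h. At plateau, compound given iv at 1 mg/kg. Result expressed as maximal inhibition of acid output; n = 2.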
# [4] = system: Canis familiaris; experiment: Evaluated against tetragastrin stimulated gastric acid secretion in conscious Hiedenhain-pouch dogs at a dose of 0.32 mg/kg, po; type: functional; conditions: Canis lupus familiaris, Stomach
# In short: (§3)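 Beagle Heidenhain-pouch dogs, 8–13 kg, oral dosing. Acid concentration titrated to pH 7 with 0.1 N NaOH; total acid output is volume × concentration. Change is relative to predosing output. ED50 by probit from three or four doses, three or four dogs per dose.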
# [5] = system: Rattus norvegicus; experiment: Effect on gastric mucosal blood flow 15 minutes before dosing of HCl and aspirin after drug dosing at 32 mg/kg intragastrically; type: functional, Gastric mucosa; conditions: route intragastric
# In short: (§4)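 Male rats, five per group, test drug suspended in 0.1% MC given intragastrically. Aspirin 200 mg/kg in 0.2 N HCl/0.1% MC (0.2 mL) given ig 15 min later. […] Reported as mean ± SEM and % of initial.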
# [6] = system: Rattus norvegicus; experiment: Effective dose against indomethacin induced gastric lesions in rats after peroral administration; type: functional; conditions: Stomach, po
# In short: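 Male SD rats (~200 g), fasted 24 h, dosed orally with test compound in 0.1% MC, ten per group. Indomethacin 5 mg/kg in 0.1% MC given orally 30 min later, then 0.35 N HCl (5 mL/kg) orally after 1 h. Killed 1 h after that. Ulcer index is the summed lesion length. ED50 by probit from three doses.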
# [7] = system: Rattus norvegicus; experiment: Effect on gastric mucosal blood flow 60 minutes after administration of HCl and aspirin after drug dosing at 32 mg/kg intragastrically; type: functional, Gastric mucosa; conditions: route intragastric; in short: as §4
# [8] = system: Rattus norvegicus; experiment: Effect on gastric mucosal blood flow 30 minutes after administration of HCl and aspirin after drug dosing at 32 mg/kg intragastrically; type: functional, Gastric mucosa; conditions: route intragastric; in short: as §4
# [9] = system: Rattus norvegicus; experiment: Effect on gastric mucosal blood flow at basal value which is 15 minutes before dosing of drugs at 32 mg/kg intragastrically; type: functional, Gastric mucosa; conditions: route intragastric; in short: as §4
# [10] = system: Rattus norvegicus; experiment: Effect on gastric mucosal blood flow 15 minutes before dosing of HCl and aspirin after drug dosing at 10 mg/kg intragastrically; type: functional, Gastric mucosa; conditions: route intragastric; in short: as §4
# [11] = system: Rattus norvegicus; experiment: Effect on gastric mucosal blood flow 30 minutes after administration of HCl and aspirin after drug dosing at 10 mg/kg intragastrically; type: functional, Gastric mucosa; conditions: route intragastric; in short: as §4
# [12] = system: Rattus norvegicus; experiment: Effect on gastric mucosal blood flow at basal value which is 15 minutes before dosing of drugs at 10 mg/kg intragastrically; type: functional, Gastric mucosa; conditions: route intragastric; in short: as §4
# [13] = system: Rattus norvegicus; experiment: Evaluated for inhibition of basal gastric acid secretion in pyolus-ligated rats after intraduodenal administration; conditions: Stomach, id
# [14] = system: Rattus norvegicus; experiment: Effect on gastric mucosal blood flow 60 minutes after administration of HCl and aspirin after drug dosing at 10 mg/kg intragastrically; type: functional, Gastric mucosa; conditions: route intragastric; in short: as §4
# [15] = system: Canis familiaris; experiment: Effective dose against tetragastrin stimulated gastric acid secretion in conscious Hiedenhain-pouch dogs after peroral administration; type: functional; conditions: Canis lupus familiaris, Stomach, po; in short: as §3
# [16] = system: Rattus norvegicus; experiment: Effective dose against aspirin induced gastric lesions in rats after peroral administration; type: functional; conditions: Stomach, po; in short: as §1
# [17] = molecular target: Histamine H2 receptor (Cavia porcellus, UniProt P47747); experiment: Compound was tested for H2 receptor antagonistic activity against histamine stimulated chronotropic response in isolated guinea pig right atrium; type: functional, tissue-based, Cardiac atrium; in short: as §2
# Sequence of Histamine H2 receptor (P47747 whole entry): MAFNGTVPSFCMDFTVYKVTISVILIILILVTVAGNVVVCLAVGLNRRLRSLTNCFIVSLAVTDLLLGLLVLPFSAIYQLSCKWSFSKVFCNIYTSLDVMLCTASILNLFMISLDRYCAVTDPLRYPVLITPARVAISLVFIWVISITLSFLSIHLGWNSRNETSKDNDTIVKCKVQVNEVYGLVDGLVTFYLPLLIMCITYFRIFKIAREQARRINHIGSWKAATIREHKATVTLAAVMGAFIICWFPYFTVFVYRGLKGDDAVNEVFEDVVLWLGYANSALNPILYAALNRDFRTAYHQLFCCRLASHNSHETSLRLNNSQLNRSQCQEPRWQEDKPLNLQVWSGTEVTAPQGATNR
# Sequence of Histamine H2 receptor (Cavia porcellus) (P47747 whole entry): as above
Compound,inhibition in vivo at 32 mg/kg [1] [%],inhibition [2] [%],inhibition in vivo at 1 mg/kg [3] [%],other results
N=C(N)Nc1nc(-c2cccc(CNC=O)n2)cs1,57,46,83,
CC(=O)NCc1cncc(-c2csc(N=C(N)N)n2)c1,42,22,10,
N=C(N)Nc1nc(-c2cccc(CNC(=O)C(F)(F)F)n2)cs1,43,72,43,
N=C(N)Nc1nc(-c2cccc(CC(=N)NS(N)(=O)=O)n2)cs1,16,,42,
N=C(N)Nc1nc(-c2ccc(CC(=N)NS(N)(=O)=O)o2)cs1,49,84,99,inhibition in vivo at 0.32 mg/kg [4]: 92%
CNC(=O)NCc1cccc(-c2csc(N=C(N)N)n2)n1,57,86,79,
N=C(N)Nc1nc(-c2cccc(CNC(=O)C3CCC(=O)CC3)n2)cs1,62,2,37,
N=C(N)Nc1nc(-c2cccc(CNC(=O)C3CC3)n2)cs1,62,60,91,inhibition in vivo at 0.32 mg/kg [4]: 48%
N=C(N)Nc1nc(-c2cccc(CNC(=O)C3CCCO3)n2)cs1 (stereo not given),66,7,6,
N=C(N)Nc1nc(-c2cccc(CNC(=O)CSCc3ccco3)n2)cs1,49,76,16,
N=C(N)Nc1nc(-c2cccc(CNC(=O)c3ccco3)n2)cs1,69,13,34,
CCC(=O)NCc1cccc(-c2csc(N=C(N)N)n2)n1,70,72,81,inhibition in vivo at 0.32 mg/kg [4]: 50%
CCCC(=O)NCc1cccc(-c2csc(N=C(N)N)n2)n1,56,25,71,
CN/C(=C\[N+](=O)[O-])NCc1cccc(-c2csc(N=C(N)N)n2)n1,-27,-14,18,
N=C(N)Nc1nc(-c2cccc(CNC(=O)C3CCCC3)n2)cs1,92,32,67,inhibition in vivo at 0.32 mg/kg [4]: 22%
N=C(N)Nc1nc(-c2cccc(CNC(N)=O)n2)cs1,34,100,98,inhibition in vivo at 0.32 mg/kg [4]: 78%
CCNC(=O)NCc1cccc(-c2csc(N=C(N)N)n2)n1,34,52,91,

Compound,inhibition in vivo at 32 mg/kg [1] [%],inhibition [2] [%],inhibition in vivo at 1 mg/kg [3] [%],other results
CCS(=O)(=O)N/C=N\Cc1cccc(-c2csc(N=C(N)N)n2)n1,1,4,-18,
CC(=O)Nc1cccc(-c2csc(N=C(N)N)n2)n1,43,,16,
CC(=O)NCCc1cccc(-c2csc(N=C(N)N)n2)n1,31,3,58,
CS(=O)(=O)NCc1cccc(-c2csc(N=C(N)N)n2)n1,60,50,46,
N=C(N)Nc1nc(-c2cccc(CNC(=O)C3CCCCC3)n2)cs1,62,23,23,
C/N=C(\NC#N)NCc1cccc(-c2csc(N=C(N)N)n2)n1,37,43,15,
CSCC(=O)NCc1cccc(-c2csc(N=C(N)N)n2)n1,80,37,4,
CC(C)C(=O)NCc1cccc(-c2csc(N=C(N)N)n2)n1,65,62,21,
NC(N)=Nc1nc(CSCC/C(N)=N/S(N)(=O)=O)cs1 [FAMOTIDINE],22,87,96,Flow rate [5]: 60.5 ml min-1 100g-1; ED50 [6]: > 100 mg/kg; Flow rate [7]: 43.4 ml min-1 100g-1; Flow rate [8]: 46.9 ml min-1 100g-1; Flow rate [9]: 58.4 ml min-1 100g-1; Flow rate [10]: 73 ml min-1 100g-1; inhibition in vivo at 0.32 mg/kg [4]: 96%; Flow rate [11]: 62.5 ml min-1 100g-1; Flow rate [12]: 68.6 ml min-1 100g-1; ED50 [13]: 3.5 mg/kg; Flow rate [14]: 50.5 ml min-1 100g-1; ED50 [15]: 0.042 mg/kg; ED50 [16]: > 100 mg/kg
CC(C)(C)C(=O)NCc1cccc(-c2csc(N=C(N)N)n2)n1,58,,22,
C/N=C(/NCc1cccc(-c2csc(N=C(N)N)n2)n1)NS(C)(=O)=O,10,29,24,
N=C(N)Nc1nc(-c2cccc(CNC(=O)C3CCC3)n2)cs1,82,2,61,
CCCNC(=O)NCc1cccc(-c2csc(N=C(N)N)n2)n1,42,82,90,
NC(N)=Nc1nc(CSCCC(N)=NS(N)(=O)=O)cs1 [FAMOTIDINE],,,,IC50 [17]: 300 nM
N=C(N)Nc1nc(-c2cccc(CNC(=O)C3CCOC3)n2)cs1 (stereo not given),42,32,51,
N=C(N)Nc1nc(-c2cccc(CNC(=O)C3CCCCCC3)n2)cs1,93,13,43,inhibition in vivo at 0.32 mg/kg [4]: 67%
CC(=O)NCc1cc(-c2csc(N=C(N)N)n2)ccn1,42,,40,
